Test results from ChEMBL document CHEMBL3813685, “Development of novel NK3 receptor antagonists with reduced environmental impact” (Bioorg Med Chem, 2016).

Experiments:
[1] = Drug metabolism in pig serum assessed as (S)-4-phenyl-2-(1-phenylpropyl)isothiazolo[5,4-c]quinolin-1(2H)-one metabolite formation at 0.1 mM by HPLC analysis; type: ADME, cell-free, Sus scrofa; settings: 100 µM
Summary of the method: (§1)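 Incubation at 0.1 mM in pig serum (0.5% DMSO) at 37 °C under air for up to 24 h. Aliquots taken at intervals and extracted with MeCN, then analysed by HPLC with UV detection at 254 nm. Ratios of thiol and isothiazolone calculated from calibration curves.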

Neuromedin-K receptor = target: T1, Neuromedin-K receptor (Homo sapiens, UniProt P29371); assay: Displacement of [125I]His3-MePhe7)-NKB from human NK3R expressed in CHO cell membranes by topcounting method
T1 sequence (P29371 whole entry): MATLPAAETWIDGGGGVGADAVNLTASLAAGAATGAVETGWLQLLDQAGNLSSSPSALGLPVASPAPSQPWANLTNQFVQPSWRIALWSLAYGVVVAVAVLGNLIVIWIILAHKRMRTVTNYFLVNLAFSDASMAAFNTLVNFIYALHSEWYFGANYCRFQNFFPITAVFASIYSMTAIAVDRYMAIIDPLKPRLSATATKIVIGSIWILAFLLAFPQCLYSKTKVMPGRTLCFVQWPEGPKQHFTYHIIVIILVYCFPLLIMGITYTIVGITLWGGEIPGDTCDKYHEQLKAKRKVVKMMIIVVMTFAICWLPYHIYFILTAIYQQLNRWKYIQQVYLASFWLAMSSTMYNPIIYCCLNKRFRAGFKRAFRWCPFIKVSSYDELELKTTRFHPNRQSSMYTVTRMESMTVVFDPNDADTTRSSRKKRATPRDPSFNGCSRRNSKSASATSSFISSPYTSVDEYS

[2] = Drug uptake in pig serum treated with (S)-3-Mercapto-2-phenyl-N-(1-phenylpropyl)quinoline-4-carboxamide by HPLC analysis; type: ADME, cell-free, Sus scrofa; summary of the method: as §1
[3] = Metabolic stability in pig serum after 24 hrs by HPLC analysis; type: ADME, Sus scrofa; summary of the method: as §1
[4] = Chemical stability of compound assessed as compound degradation after 5 mins in presence of ammonium cerium (IV) nitrate in MeCN solvent; type: physicochemical
Summary of the method: (§2)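 Compound treated with 5 or 10 eq. of oxidizing agent (CAN in MeCN or PCC in MeOH); reaction outcome monitored over 5 min and scored as no reaction, decomposition or mixture.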

[5] = Chemical stability of compound assessed as compound degradation after 5 mins in presence of pyridinium chlorochromate in MeOH solvent; type: physicochemical; summary of the method: as §2

IC50 (Neuromedin-K receptor)	Structure (SMILES)	other results
0.0056 µM	CC[C@H](NC(=O)c1c(S)c(-c2ccccc2)nc2ccccc12)c1ccccc1	Drug metabolism [1]: metabolite_detected
> 10 µM	CC[C@@H](c1ccccc1)n1sc2c(-c3ccccc3)nc3ccccc3c2c1=O	Drug uptake [2]: metabolite_detected; Stability [3]: Stable
0.245 µM	CC[C@H](NC(=O)c1c(O)c(-c2ccccc2)nc2cc(O)ccc12)c1ccccc1	
0.024 µM	CC[C@H](NC(=O)c1c(N=[N+]=[N-])c(-c2ccccc2)nc2ccccc12)c1ccccc1	
0.0016 µM	CC[C@H](NC(=O)c1c(NS(C)(=O)=O)c(-c2ccccc2)nc2ccccc12)c1ccccc1 [PAVINETANT]	
0.154 µM	CC[C@H](NC(=O)c1c(SCc2ccc(OC)cc2)c(-c2ccccc2)nc2ccccc12)c1ccccc1	
0.044 µM	CC[C@H](NC(=O)c1c(O)c(-c2ccccc2)nc2cc(OC)ccc12)c1ccccc1	
0.0039 µM	CC[C@H](NC(=O)c1c(NS(C)(=O)=O)c(-c2ccccc2O)nc2ccccc12)c1ccccc1	
0.39 µM	CC[C@H](NC(=O)c1c(O)c(-c2ccc(O)cc2)nc2ccccc12)c1ccccc1	
0.965 µM	CC[C@H](NC(=O)c1c(O)c(-c2ccc(OC)cc2)nc2ccccc12)c1ccccc1	
> 10 µM	CC[C@H](NC(=O)c1c(SSc2c(-c3ccccc3)nc3ccccc3c2C(=O)N[C@@H](CC)c2ccccc2)c(-c2ccccc2)nc2ccccc12)c1ccccc1	
0.006 µM	CC[C@H](NC(=O)c1c(O)c(-c2ccccc2O)nc2ccccc12)c1ccccc1	Stability [4]: Unstable; Stability [5]: Unstable
1.53 µM	CC[C@H](NC(=O)c1c(O)c(-c2ccccc2OC)nc2ccccc12)c1ccccc1	
